Measurements taken from ChEMBL document CHEMBL1123546, “Inhibition of cyclic nucleotide phosphodiesterases from pig coronary artery by benzo-separated analogues of 3-isobutyl-1-methylxanthine” (J Med Chem, 1986).

What was measured:
[1] = biological target: cGMP-dependent 3',5'-cyclic phosphodiesterase (Homo sapiens, UniProt O00408); assay: Inhibition of Phosphodiesterase 2 from pig coronary artery; type: tissue-based, Sus scrofa; details: target entry is the homologue from another species; read-out: I50
Method in brief: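 Pooled peak II was the enzyme source, taken from DEAE-cellulose fractionation of soluble porcine coronary media plus intima homogenate (20 mM Tris-HCl pH 7.5, 2 mM Mg(OAc)2, 1 mM DTT). Hydrolysis of 1 μM cAMP ran at 30 °C for 30 min, with enzyme dilution set for 10-20% hydrolysis. Analogues were tested at 1-100 μM in 3% final Me2SO. I50 was the concentration giving 50% inhibition.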

Phosphodiesterase 1 = Phosphodiesterase 1 (Homo sapiens, UniProt P54750+Q01064+Q14123); assay: Inhibition of Calmodulin Sensitive Phosphodiesterase 1 from pig coronary artery; type: tissue-based, Sus scrofa; details: target entry is the homologue from another species
Method in brief: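 Media plus intima of porcine coronary artery homogenized in 20 mM Tris-HCl pH 7.5, 2 mM Mg(OAc)2, 1 mM DTT. The soluble fraction was resolved on DEAE-cellulose and peak I was pooled. Assay used 1 μM cGMP with calcium + calmodulin, 30 °C for 30 min, at 10-20% hydrolysis. Analogues were tested at 1-100 μM with 3% final Me2SO. I50 was taken as the concentration giving 50% inhibition of hydrolysis.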

Sequence of cGMP-dependent 3',5'-cyclic phosphodiesterase (O00408 whole entry): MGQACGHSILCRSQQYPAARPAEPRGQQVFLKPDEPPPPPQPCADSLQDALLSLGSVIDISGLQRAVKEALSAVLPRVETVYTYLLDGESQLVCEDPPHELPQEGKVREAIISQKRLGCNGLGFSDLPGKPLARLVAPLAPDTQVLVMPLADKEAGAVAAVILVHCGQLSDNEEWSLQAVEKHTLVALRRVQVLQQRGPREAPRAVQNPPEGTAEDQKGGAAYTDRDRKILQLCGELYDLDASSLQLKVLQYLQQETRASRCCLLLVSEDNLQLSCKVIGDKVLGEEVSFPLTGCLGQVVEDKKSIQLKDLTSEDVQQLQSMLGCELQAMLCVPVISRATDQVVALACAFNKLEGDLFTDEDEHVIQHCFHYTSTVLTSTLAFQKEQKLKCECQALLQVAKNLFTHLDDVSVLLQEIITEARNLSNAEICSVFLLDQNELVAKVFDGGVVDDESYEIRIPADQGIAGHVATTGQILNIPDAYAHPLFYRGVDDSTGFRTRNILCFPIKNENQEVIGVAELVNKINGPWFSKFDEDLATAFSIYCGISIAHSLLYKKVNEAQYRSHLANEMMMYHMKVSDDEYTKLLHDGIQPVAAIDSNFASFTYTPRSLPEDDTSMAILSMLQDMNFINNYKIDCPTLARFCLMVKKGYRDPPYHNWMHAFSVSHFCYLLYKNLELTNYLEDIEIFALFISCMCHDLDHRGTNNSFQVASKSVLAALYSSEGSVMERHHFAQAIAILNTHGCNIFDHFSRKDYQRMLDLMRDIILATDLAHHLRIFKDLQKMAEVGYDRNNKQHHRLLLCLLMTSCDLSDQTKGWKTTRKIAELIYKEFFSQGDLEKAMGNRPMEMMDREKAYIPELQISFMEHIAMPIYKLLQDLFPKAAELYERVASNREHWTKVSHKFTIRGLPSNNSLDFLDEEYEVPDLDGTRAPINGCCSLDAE

Compound | IC50 [1] [µM] | I50 (Phosphodiesterase 1) [µM]
CC(C)Cn1c(=O)n(C)c(=O)c2c3ncn(Cc4ccccc4)c3ccc21 | 13 | 20
CC(C)Cn1c(=O)n(C)c(=O)c2cc3[nH]cnc3cc21 | 89 | 40
CC(C)Cn1c(=O)n(C)c(=O)c2cc3c(cc21)ncn3Cc1ccccc1 | 14 | 1.2
CC(C)Cn1c(=O)n(C)c(=O)c2c3nc[nH]c3ccc21 | 18 | 8.4
CC(C)Cn1c(=O)n(C)c(=O)c2c3c(ccc21)ncn3Cc1ccccc1 | 14 | 19
CC(C)Cn1c(=O)n(C)c(=O)c2c3nc(C(C)(C)C)[nH]c3ccc21 | 44 | > 50
CC(C)CCn1c(=O)c2cc3nc[nH]c3cc2n(CC(C)C)c1=O | 20 | > 25
CC(C)CCn1c(=O)c2c3nc[nH]c3ccc2n(CC(C)C)c1=O | 19 | > 25
CC(C)Cn1c(=O)n(C)c(=O)c2cc3ncn(Cc4ccccc4)c3cc21 | 27 | 4.9
CC(C)Cn1c(=O)n(C)c(=O)c2c1ncn2Cc1ccccc1 | 108 | 4.4
CC(C)CCn1c(=O)c2nc[nH]c2n(CC(C)C)c1=O | 17 | 86

Next, values leading:

IC50 [1] [µM] | I50 (Phosphodiesterase 1) [µM] | Compound
> 50 | 36 | COCc1nc2cc3c(=O)n(C)c(=O)n(CC(C)C)c3cc2[nH]1
212 | 5.2 | COCc1nc2c([nH]1)c(=O)n(C)c(=O)n2CC(C)C
68 | 1.9 | Cc1nc2c([nH]1)c(=O)n(C)c(=O)n2CC(C)C
> 25 | 15 | Cc1nc2c(ccc3c2c(=O)n(C)c(=O)n3CC(C)C)[nH]1
58 | 1.8 | CC(C)Cn1c(=O)n(C)c(=O)c2[nH]c(C(C)(C)C)nc21
66 | 54 | COCc1nc2c(ccc3c2c(=O)n(C)c(=O)n3CC(C)C)[nH]1
> 50 | 36 | Cc1nc2cc3c(cc2[nH]1)c(=O)n(C)c(=O)n3CC(C)C
> 50 | 41 | CC(C)Cn1c(=O)n(C)c(=O)c2cc3[nH]c(C(C)(C)C)nc3cc21
15 | 6.3 | CC(C)Cn1c(=O)n(C)c(=O)c2nc[nH]c21 [ISOBUTYLMETHYLXANTHINE]
